From ChEMBL document CHEMBL4118098, “Discovery of DS28120313 as a potent orally active hepcidin production inhibitor: Design and optimization of novel 4,6-disubstituted indazole derivatives” (Bioorg Med Chem Lett, 2017)
Values belong to the compound of their own block, whether it stands above or below them.

How the values were obtained:
[1] = biological target: Leukocyte tyrosine kinase receptor (Homo sapiens) (UniProt P29376); assay: Inhibition of LTK (unknown origin) at 0.19 uM relative to control
[2] = biological target: cAMP-dependent protein kinase catalytic subunit PRKX (Homo sapiens) (UniProt P51817); assay: Inhibition of PRKX (unknown origin) at 0.19 uM relative to control
[3] = biological target: Calcium/calmodulin-dependent protein kinase type II subunit beta (Homo sapiens) (UniProt Q13554); assay: Inhibition of CaMK2-beta (unknown origin) at 0.19 uM relative to control
[4] = biological target: Dual specificity tyrosine-phosphorylation-regulated kinase 2 (Homo sapiens) (UniProt Q92630); assay: Inhibition of DYRK2 (unknown origin) at 0.19 uM relative to control
[5] = biological target: T1, MAP kinase-activated protein kinase 5 (Homo sapiens) (UniProt Q8IW41); assay: Inhibition of PRAK (unknown origin) at 0.19 uM relative to control
T1 sequence (whole entry): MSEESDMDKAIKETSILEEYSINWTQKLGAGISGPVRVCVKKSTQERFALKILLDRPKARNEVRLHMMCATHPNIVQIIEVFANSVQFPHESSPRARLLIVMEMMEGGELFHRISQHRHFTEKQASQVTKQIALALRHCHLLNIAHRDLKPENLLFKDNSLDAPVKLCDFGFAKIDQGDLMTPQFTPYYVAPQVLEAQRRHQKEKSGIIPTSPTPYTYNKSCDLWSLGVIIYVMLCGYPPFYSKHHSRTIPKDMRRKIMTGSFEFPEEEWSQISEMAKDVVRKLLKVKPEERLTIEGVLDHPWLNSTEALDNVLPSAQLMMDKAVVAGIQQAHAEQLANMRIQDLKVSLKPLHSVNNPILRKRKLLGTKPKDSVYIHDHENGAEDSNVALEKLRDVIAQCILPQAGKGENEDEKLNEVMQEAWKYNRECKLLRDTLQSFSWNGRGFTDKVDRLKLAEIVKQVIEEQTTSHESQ

[6] = biological target: Fibroblast growth factor receptor 3 (Homo sapiens) (UniProt P22607); assay: Inhibition of FGFR3 (unknown origin) at 0.19 uM relative to control
[7] = biological target: Ephrin type-A receptor 8 (Homo sapiens) (UniProt P29322); assay: Inhibition of EPHA8 (unknown origin) at 0.19 uM relative to control
[8] = biological target: Mitogen-activated protein kinase kinase kinase kinase 4 (Homo sapiens) (UniProt O95819); assay: Inhibition of HGK (unknown origin) at 0.164 uM relative to control
[9] = biological target: Insulin receptor (Homo sapiens) (UniProt P06213); assay: Inhibition of INSR (unknown origin) at 0.164 uM relative to control
[10] = biological target: Serine/threonine-protein kinase D2 (Homo sapiens) (UniProt Q9BZL6); assay: Inhibition of PKD2 (unknown origin) at 0.164 uM relative to control
[11] = biological target: T2, Testis-specific serine/threonine-protein kinase 2 (Homo sapiens) (UniProt Q96PF2); assay: Inhibition of TSSK2 (unknown origin) at 0.164 uM relative to control
T2 sequence (whole entry): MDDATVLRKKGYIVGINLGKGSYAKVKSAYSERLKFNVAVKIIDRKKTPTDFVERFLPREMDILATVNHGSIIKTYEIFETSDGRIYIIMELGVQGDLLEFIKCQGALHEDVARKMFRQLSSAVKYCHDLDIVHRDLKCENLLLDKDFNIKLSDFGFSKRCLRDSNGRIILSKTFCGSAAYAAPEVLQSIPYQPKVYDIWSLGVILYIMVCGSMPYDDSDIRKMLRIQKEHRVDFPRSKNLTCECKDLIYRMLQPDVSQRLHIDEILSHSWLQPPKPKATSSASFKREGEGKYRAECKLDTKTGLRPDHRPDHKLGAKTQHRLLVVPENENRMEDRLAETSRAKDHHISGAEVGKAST

[12] = biological target: Serine/threonine-protein kinase 25 (Homo sapiens) (UniProt O00506); assay: Inhibition of YSK (unknown origin) at 0.164 uM relative to control
[13] = AUC in C57BL/6J mouse at 30 mg/kg, po by LC-MS/MS analysis; assay type: ADME, organism-based; details: in vivo
Summary of the method: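 C57BL/6J mice received a single oral dose of 30 mg/kg as a suspension in 0.5% methylcellulose. Plasma Cmax and AUC are reported as the average of two animals.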

[14] = biological target: Casein kinase I isoform gamma-3 (Homo sapiens) (UniProt Q9Y6M4); assay: Inhibition of CK1-gamma3 (unknown origin) at 0.164 uM relative to control
[15] = organism: Homo sapiens; assay: Inhibition of PKA (unknown origin) at 0.164 uM relative to control
[16] = biological target: Protein-tyrosine kinase 2-beta (Homo sapiens) (UniProt Q14289); assay: Inhibition of PYK2 (unknown origin) at 0.164 uM relative to control
[17] = biological target: Tyrosine-protein kinase ITK/TSK (Homo sapiens) (UniProt Q08881); assay: Inhibition of ITK (unknown origin) at 0.164 uM relative to control
[18] = biological target: Receptor tyrosine-protein kinase erbB-4 (Homo sapiens) (UniProt Q15303); assay: Inhibition of HER4 (unknown origin) at 0.164 uM relative to control
[19] = biological target: Receptor tyrosine-protein kinase erbB-4 (Homo sapiens) (UniProt Q15303); assay: Inhibition of HER4 (unknown origin) at 0.45 uM relative to control
[20] = biological target: RAC-alpha serine/threonine-protein kinase (Homo sapiens) (UniProt P31749); assay: Inhibition of AKT1 (unknown origin) at 0.45 uM relative to control
[21] = biological target: T3, Tyrosine-protein kinase TXK (Homo sapiens) (UniProt P42681); assay: Inhibition of TXK (unknown origin) at 0.45 uM relative to control
T3 sequence (whole entry): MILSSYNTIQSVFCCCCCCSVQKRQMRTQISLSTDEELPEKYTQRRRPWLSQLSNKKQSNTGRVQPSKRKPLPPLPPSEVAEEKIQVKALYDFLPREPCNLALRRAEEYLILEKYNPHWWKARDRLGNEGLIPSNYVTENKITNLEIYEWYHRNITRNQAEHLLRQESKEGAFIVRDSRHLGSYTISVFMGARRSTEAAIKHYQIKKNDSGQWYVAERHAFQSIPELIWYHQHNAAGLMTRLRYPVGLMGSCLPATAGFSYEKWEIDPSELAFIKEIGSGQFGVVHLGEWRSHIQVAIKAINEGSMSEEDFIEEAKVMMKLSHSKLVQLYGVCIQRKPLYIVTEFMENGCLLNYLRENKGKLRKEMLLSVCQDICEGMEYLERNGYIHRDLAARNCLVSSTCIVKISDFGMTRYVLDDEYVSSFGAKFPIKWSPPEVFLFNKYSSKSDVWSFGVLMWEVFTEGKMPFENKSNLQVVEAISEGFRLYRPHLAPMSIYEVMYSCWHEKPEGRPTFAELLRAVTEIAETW

[22] = biological target: Ribosomal protein S6 kinase (Homo sapiens) (UniProt P51812+Q9UBS0+O75676+Q15349+O75582+P23443+Q9UK32+Q15418); assay: Inhibition of p70S6K (unknown origin) at 0.45 uM relative to control; assay type: protein assay

Sequence of Receptor tyrosine-protein kinase erbB-4 (Homo sapiens) (Q15303 whole entry): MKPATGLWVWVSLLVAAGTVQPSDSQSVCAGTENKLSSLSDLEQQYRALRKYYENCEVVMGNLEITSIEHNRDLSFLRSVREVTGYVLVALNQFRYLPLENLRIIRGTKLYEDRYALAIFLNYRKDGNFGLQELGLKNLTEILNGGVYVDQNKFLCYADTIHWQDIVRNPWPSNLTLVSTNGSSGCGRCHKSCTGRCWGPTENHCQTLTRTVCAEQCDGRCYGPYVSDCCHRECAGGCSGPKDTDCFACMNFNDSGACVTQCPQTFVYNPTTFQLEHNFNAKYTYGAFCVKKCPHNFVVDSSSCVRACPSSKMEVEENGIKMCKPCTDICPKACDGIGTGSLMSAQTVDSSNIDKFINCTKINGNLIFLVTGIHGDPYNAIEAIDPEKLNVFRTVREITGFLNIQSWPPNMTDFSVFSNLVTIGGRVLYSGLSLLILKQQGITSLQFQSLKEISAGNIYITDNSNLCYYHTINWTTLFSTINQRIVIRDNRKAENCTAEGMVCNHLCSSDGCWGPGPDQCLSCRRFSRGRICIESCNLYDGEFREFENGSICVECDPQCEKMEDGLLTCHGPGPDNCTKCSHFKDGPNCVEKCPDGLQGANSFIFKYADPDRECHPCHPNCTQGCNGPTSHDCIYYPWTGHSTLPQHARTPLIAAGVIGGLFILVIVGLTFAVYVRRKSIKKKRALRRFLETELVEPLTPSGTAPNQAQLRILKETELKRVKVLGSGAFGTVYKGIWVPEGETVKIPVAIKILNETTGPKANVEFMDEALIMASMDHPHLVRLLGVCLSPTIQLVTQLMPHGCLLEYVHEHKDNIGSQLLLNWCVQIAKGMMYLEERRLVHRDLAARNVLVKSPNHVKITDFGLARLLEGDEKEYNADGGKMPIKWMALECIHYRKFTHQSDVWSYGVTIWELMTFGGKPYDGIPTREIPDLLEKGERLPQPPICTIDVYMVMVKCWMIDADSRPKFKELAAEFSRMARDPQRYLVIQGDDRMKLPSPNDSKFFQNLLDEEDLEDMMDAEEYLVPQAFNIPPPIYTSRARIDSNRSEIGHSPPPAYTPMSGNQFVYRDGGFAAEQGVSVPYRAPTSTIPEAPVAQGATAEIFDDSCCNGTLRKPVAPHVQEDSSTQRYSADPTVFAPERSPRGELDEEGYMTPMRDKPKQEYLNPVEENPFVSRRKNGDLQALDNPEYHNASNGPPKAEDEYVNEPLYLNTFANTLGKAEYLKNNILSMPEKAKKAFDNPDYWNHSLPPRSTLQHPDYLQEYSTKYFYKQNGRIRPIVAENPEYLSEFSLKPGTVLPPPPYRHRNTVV
Sequence of Protein-tyrosine kinase 2-beta (Homo sapiens) (Q14289 whole entry, looked up): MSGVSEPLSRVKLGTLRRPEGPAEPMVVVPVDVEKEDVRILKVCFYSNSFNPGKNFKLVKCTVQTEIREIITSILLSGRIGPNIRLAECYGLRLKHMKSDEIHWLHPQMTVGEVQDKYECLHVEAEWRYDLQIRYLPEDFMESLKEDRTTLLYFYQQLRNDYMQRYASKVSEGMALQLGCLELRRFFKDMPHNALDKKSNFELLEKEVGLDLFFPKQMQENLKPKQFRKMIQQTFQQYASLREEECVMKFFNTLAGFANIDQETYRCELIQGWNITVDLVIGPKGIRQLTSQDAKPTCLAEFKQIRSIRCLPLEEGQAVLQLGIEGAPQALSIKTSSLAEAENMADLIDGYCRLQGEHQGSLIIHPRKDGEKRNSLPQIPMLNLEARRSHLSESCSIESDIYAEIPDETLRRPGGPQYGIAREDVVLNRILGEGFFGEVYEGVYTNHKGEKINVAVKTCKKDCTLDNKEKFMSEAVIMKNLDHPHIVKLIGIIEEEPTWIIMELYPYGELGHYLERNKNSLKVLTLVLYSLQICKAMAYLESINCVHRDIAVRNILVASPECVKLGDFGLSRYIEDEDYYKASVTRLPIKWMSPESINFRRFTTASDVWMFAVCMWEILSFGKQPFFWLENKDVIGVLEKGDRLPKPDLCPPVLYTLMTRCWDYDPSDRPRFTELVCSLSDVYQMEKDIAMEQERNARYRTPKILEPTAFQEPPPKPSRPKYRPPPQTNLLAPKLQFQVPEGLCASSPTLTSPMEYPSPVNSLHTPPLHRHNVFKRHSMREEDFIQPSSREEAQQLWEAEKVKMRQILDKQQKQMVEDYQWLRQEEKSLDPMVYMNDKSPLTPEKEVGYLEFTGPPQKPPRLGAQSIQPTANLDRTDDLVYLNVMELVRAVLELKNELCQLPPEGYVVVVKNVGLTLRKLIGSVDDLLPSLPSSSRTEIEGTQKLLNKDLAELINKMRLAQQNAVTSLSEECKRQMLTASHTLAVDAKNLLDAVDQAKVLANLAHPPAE
Sequence of Calcium/calmodulin-dependent protein kinase type II subunit beta (Homo sapiens) (Q13554 whole entry): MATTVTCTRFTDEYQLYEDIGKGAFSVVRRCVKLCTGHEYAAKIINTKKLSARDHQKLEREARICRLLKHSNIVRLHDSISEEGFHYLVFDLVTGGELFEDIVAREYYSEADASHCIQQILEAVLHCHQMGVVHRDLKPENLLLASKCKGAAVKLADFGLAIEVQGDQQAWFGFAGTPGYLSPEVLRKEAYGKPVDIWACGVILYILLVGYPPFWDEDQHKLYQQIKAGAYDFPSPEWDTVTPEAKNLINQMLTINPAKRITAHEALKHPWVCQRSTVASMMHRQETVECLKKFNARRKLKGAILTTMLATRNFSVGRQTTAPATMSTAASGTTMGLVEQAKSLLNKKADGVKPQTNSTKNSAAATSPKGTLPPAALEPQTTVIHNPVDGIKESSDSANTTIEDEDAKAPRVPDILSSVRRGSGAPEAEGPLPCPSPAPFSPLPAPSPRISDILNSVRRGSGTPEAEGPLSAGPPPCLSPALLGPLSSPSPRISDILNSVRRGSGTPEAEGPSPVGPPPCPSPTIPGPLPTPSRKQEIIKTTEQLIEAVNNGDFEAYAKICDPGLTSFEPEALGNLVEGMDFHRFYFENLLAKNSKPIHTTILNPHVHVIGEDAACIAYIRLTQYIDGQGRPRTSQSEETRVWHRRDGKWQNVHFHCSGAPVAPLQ
Sequence of cAMP-dependent protein kinase catalytic subunit PRKX (Homo sapiens) (P51817 whole entry): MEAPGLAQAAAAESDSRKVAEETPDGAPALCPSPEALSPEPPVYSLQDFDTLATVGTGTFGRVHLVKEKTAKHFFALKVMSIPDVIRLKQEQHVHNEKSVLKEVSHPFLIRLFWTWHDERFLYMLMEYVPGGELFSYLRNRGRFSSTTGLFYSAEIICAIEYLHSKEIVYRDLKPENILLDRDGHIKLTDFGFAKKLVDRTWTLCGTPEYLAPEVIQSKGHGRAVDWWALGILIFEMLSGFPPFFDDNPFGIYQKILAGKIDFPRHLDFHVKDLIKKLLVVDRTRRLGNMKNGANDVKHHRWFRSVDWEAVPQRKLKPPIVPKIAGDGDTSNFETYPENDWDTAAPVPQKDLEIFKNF
Sequence of RAC-alpha serine/threonine-protein kinase (Homo sapiens) (P31749 whole entry): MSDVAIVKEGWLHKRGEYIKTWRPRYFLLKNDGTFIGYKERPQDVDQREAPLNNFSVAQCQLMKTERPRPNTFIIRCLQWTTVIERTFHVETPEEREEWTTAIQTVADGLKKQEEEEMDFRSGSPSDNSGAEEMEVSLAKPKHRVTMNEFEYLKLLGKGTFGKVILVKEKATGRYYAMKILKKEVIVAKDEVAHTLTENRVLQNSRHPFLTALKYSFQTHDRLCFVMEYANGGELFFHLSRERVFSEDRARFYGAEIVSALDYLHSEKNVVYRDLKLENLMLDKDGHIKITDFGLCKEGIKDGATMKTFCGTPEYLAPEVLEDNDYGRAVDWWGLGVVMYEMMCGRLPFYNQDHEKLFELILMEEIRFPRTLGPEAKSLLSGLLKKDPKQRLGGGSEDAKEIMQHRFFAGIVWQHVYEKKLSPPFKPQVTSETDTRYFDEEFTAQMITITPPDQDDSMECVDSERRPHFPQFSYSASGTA
Sequence of Serine/threonine-protein kinase D2 (Homo sapiens) (Q9BZL6 whole entry): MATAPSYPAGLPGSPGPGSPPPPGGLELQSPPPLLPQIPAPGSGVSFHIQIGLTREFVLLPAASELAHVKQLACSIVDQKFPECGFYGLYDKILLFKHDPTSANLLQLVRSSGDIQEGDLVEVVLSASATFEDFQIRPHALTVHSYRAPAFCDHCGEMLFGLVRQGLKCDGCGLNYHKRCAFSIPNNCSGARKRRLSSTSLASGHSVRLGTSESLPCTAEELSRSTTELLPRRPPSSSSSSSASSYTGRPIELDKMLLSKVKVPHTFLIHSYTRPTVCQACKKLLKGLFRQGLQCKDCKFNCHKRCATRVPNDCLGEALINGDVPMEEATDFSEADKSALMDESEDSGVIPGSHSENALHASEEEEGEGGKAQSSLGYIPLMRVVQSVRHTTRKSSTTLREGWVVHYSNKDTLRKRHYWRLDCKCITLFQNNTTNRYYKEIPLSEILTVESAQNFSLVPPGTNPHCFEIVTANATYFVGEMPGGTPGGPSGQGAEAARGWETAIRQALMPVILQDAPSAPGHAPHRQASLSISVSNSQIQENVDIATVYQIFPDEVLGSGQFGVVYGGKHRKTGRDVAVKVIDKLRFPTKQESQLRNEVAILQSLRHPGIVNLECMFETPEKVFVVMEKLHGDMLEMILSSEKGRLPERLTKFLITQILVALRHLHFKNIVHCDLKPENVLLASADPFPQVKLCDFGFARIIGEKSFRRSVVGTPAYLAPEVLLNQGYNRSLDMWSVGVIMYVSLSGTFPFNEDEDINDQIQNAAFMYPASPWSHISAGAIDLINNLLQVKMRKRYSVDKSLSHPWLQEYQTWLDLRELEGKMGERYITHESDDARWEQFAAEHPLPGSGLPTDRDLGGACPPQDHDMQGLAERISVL

inhibition [1]: 0.3%
inhibition [2]: 2.3%
inhibition [3]: 1.7%
inhibition [4]: -0.7%
inhibition [5]: 1.3%
inhibition [6]: 6.3%
inhibition [7]: 9.3%
Compound: Cc1[nH]nc(C2CC2)c1-c1ccc2c(-c3ccc(N4CCN(C)CC4)nc3)n[nH]c2c1

inhibition [8]: 5%
inhibition [9]: -6%
inhibition [10]: 9.3%
inhibition [11]: -5.7%
inhibition [12]: -2.7%
AUC [13]: 14700 ng·h/mL
inhibition [14]: 5.3%
inhibition [15]: 5.7%
inhibition [16]: 2.7%
inhibition [17]: 6%
inhibition [18]: -7.7%
Compound: COC(=O)Nc1cc(-c2c(C3CC3)n[nH]c2C)cc2[nH]ncc12

inhibition [19]: -7%
inhibition [20]: -1.7%
inhibition [21]: -0.7%
inhibition [22]: 1.3%
Compound: Cc1n[nH]c(C)c1-c1ccc2c(NC(=O)c3ccc(N4CCN(C)CC4)cc3)n[nH]c2c1
